This is an account of results in ChEMBL document CHEMBL3739355, “Design, synthesis and evaluation of bitopic arylpiperazinephenyl-1,2,4-oxadiazoles as preferential dopamine D3 receptor ligands” (Bioorg Med Chem, 2016).

Experiment [1] deals with T1, D(2) dopamine receptor (Homo sapiens, UniProt P14416). Kind of experiment: Displacement of [3H]-sulpiride from human dopamine D2 receptor expressed in HEK293 cells after 150 mins by liquid scintillation counting. Format: cell-based. The method, boiled down: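 HEK293 cells grown in MEM with 10% FBS and penicillin/streptomycin, PEI-transfected with human D2R plasmid (medium changed at 4 h, grown 24 h), then seeded and cultured overnight. Rinsed with ice-cold serum-free MEM, incubated with 2.2 nM [³H]-sulpiride plus varying ligand concentrations at 4 °C for 150 min. Washed three times in ice-cold MEM/10 mM HEPES pH 7.4, lysed in 1% SDS, scintillation counted. IC50 came from nonlinear regression curve fits.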
T1 sequence (P14416 whole entry): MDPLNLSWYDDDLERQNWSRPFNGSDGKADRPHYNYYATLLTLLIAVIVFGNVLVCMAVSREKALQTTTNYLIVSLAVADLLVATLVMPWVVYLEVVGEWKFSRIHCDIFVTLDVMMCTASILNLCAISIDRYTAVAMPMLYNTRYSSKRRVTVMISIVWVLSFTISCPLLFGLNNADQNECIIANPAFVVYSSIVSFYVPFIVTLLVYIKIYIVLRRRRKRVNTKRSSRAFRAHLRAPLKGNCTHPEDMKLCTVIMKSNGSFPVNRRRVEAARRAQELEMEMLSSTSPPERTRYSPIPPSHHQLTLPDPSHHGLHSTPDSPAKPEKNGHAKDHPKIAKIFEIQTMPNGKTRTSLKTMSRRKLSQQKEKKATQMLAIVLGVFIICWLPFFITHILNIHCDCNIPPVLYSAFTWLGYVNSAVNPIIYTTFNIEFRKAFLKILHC
In general terms: In a radioligand displacement assay an active substance lowers the binding of a labelled ligand.

For experiment [2], the target named is T1, D(2) dopamine receptor. As to the kind of experiment: Displacement of [3H]-sulpiride from human dopamine D2 receptor expressed in HEK293 cells at 0.1 uM after 150 mins by liquid scintillation counting. Format: cell-based. In a few lines:
(§1)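 Transiently PEI-transfected HEK293 cells expressing human D2R or D3R, serum-free, rinsed ice-cold. Each ligand at a single concentration competed at 4 °C for 150 min with [³H]-sulpiride: 2.2 nM for D2R, 4.4 nM for D3R. Unbound label removed by three washes in ice-cold MEM/10 mM HEPES pH 7.4. Cells were lysed in 1% SDS and bound radioactivity read by liquid scintillation.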

Experiment [3] has as its target T2, D(3) dopamine receptor (Homo sapiens, UniProt P35462). Kind of experiment: Displacement of [3H]-sulpiride from human dopamine D3 receptor expressed in HEK293 cells at 0.1 uM after 150 mins by liquid scintillation counting. It is filed as cell-based. In a few lines:
as §1

For experiment [4], the target named is T2, D(3) dopamine receptor. Kind of experiment: Displacement of [3H]-sulpiride from human dopamine D3 receptor expressed in HEK293 cells after 150 mins by liquid scintillation counting. Format: cell-based.
Experiment [5] deals with T2, D(3) dopamine receptor. As to the kind of experiment: Displacement of [3H]-sulpiride from human dopamine D3 receptor expressed in HEK293 cells at 1 uM after 150 mins by liquid scintillation counting. It is filed as cell-based. In a few lines:
as §1

In experiment [6] the target is T1, D(2) dopamine receptor. As to the kind of experiment: Displacement of [3H]-sulpiride from human dopamine D2 receptor expressed in HEK293 cells at 1 uM after 150 mins by liquid scintillation counting. It is filed as cell-based. The method, boiled down: as §1
For the next experiment, the species on record is Homo sapiens. Kind of experiment: Selectivity ratio of Ki for human dopamine D2 receptor to Ki for human dopamine D3 receptor.

“And” between values parts separate entries of the source, which are not always exact repeats. Equal values may be shown once.

In general, Ki refers to a dissociation constant, usually derived from enzyme kinetics or from competition with a known ligand. A higher Ki goes with lower affinity. The inhibition is the change of the read-out against control, counted positive when it falls.

T2 sequence (P35462 whole entry): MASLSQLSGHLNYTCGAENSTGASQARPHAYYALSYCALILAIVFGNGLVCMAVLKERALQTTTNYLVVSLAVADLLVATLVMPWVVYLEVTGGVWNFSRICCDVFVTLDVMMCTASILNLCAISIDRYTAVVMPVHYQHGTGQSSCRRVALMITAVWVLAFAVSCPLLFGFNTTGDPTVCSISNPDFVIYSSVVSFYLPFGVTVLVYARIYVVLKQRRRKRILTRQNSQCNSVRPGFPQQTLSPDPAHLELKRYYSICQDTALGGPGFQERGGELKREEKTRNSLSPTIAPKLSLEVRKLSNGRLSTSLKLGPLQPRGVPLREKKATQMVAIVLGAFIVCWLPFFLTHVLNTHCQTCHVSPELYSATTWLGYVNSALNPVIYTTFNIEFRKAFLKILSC

In turn, `O=C(NCCCCN1CCN(c2ccc(Cl)cc2Cl)CC1)c1cc2ccccc2[nH]1` yielded an inhibition constant Ki at D(2) dopamine receptor [1] above 23.9 µM.

Consider `Clc1ccc(-c2nc(NCCCCN3CCN(c4ccc(Cl)cc4Cl)CC3)no2)cc1`, for which the inhibition at D(2) dopamine receptor [2] was 15.2% and 40%; on D(3) dopamine receptor [3], 33.8% and 16.6%.

As for `Clc1ccc(N2CCN(CCCCNc3noc(-c4ccccc4)n3)CC2)c(Cl)c1` [listing 1 of 3 here], the values for the inhibition constant Ki at D(2) dopamine receptor [1] and on D(3) dopamine receptor [4] were 6.23 µM and 0.81 µM, respectively.

On to `CCCN(CCCCN1CCN(c2cccc(C(F)(F)F)c2)CC1)c1noc(-c2ccccc2)n1`, for which the inhibition was 9.7% on D(3) dopamine receptor [5] and 17.8% at D(2) dopamine receptor [6].

For `Clc1ccc(N2CCN(CCCCNc3noc(-c4ccccc4)n3)CC2)c(Cl)c1` [listing 2 of 3 here], the Ratio Ki in the experiment filed under Homo sapiens is 7.7 and 4.4.

As for `FC(F)(F)c1cccc(N2CCN(CCCCNc3noc(-c4ccccc4)n3)CC2)c1`, the inhibition is 19.8% on D(2) dopamine receptor [2] and 35.3% at D(3) dopamine receptor [3].

`Fc1ccccc1N1CCN(CCCCNc2noc(-c3ccccc3)n2)CC1`: the inhibition on D(2) dopamine receptor [2] was found to be 69.8%; at D(3) dopamine receptor [3], 50.7%.

Regarding `Clc1ccc(N2CCN(CCCCNc3noc(-c4ccccn4)n3)CC2)c(Cl)c1`, the inhibition on D(2) dopamine receptor [2] was 7.8% and 17.9%; on D(3) dopamine receptor [3], 9.5% and 14.8%.

`N#Cc1ccc(-c2nc(NCCCCN3CCN(c4ccc(Cl)cc4Cl)CC3)no2)cc1`: the inhibition on D(2) dopamine receptor [2] was 8.8% and 22.8%; at D(3) dopamine receptor [3] it was 36.6% and 11.8%.

With `CCCN(CCCCN1CCN(c2cccc(Cl)c2Cl)CC1)c1noc(-c2ccccc2)n1`, the inhibition on D(3) dopamine receptor [5] stood at 22.1%; on D(2) dopamine receptor [6], 50.1%.

Regarding `COc1ccccc1-c1nc(NCCCCN2CCN(c3ccc(Cl)cc3Cl)CC2)no1`, the inhibition was 5.6% and 5.4% on D(2) dopamine receptor [2]; 4.2% and 7.7% at D(3) dopamine receptor [3].

With `Clc1ccc(N2CCN(CCCCNc3noc(-c4ccccc4)n3)CC2)cc1`, the values for the Ki on D(2) dopamine receptor [1] and at D(3) dopamine receptor [4] were 79.6 µM and 0.27 µM, respectively. Besides, the inhibition on D(2) dopamine receptor [2] was -2.6% and 8.3%. The Ratio Ki in the experiment filed under Homo sapiens was 297.

For the compound `Clc1ccc(N2CCN(CCCCNc3noc(-c4ccccc4)n3)CC2)c(Cl)c1` [listing 3 of 3 here], the Ki was found to be 1.29 µM at D(2) dopamine receptor [1] and 0.29 µM on D(3) dopamine receptor [4].

Turning to `CCCN(CCCCN1CCN(c2ccc(Cl)cc2Cl)CC1)c1noc(-c2ccccc2)n1`, the inhibition on D(3) dopamine receptor [5] is 15.1%; at D(2) dopamine receptor [6], -0.6%.

Turning to `Clc1ccc(N2CCN(CCCCNc3noc(-c4ccc(Br)cc4)n3)CC2)c(Cl)c1`, the inhibition on D(2) dopamine receptor [2] was 12.7%; on D(3) dopamine receptor [3] it was 14.2%.

As for `CCCN(CCCCN1CCN(c2ccccc2F)CC1)c1noc(-c2ccccc2)n1`, the figures for the inhibition on D(3) dopamine receptor [5] and at D(2) dopamine receptor [6] were 3.2% and 10.6%, respectively.

For the compound `Clc1cccc(-c2nc(NCCCCN3CCN(c4ccc(Cl)cc4Cl)CC3)no2)c1`, the inhibition on D(2) dopamine receptor [2] is 28.3% and 40.4%; at D(3) dopamine receptor [3] it was 37% and 41.5%.
